Data published in ChEMBL document CHEMBL4823320, “SAR of novel benzothiazoles targeting an allosteric pocket of DENV and ZIKV NS2B/NS3 proteases” (Bioorg Med Chem, 2021).
Activity calls are given as the source filed them. The calls are words filed in the database; no cut-off is given here.

Assays:
[1] = tested on: dengue virus type 2; assay: Antiviral activity against DENV2 New Guinea C infected in human Huh7 cells assessed as decrease in viral RNA expression at 10 uM measured up to 72 hrs by firefly luciferase assay; assay type: functional, organism-based; details: Huh-7, time hrs <=72
In short: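 Huh7 cells electroporated with in vitro transcribed DENV2 NGC subgenomic replicon RNA (firefly luciferase), 4×10^6 cells per 10 µg RNA. Compound at 10 µM or DMSO is added 4 h post-electroporation in medium with 15 mM HEPES and replenished at 48 h. Lysates are taken at 4–96 h and replication is expressed relative to the 4 h input value. Duplicate luminometer reads; mean ± SD, n = 3.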

[2] = target: T1, Sortase A (Staphylococcus aureus) (UniProt Q9S446); assay: Inhibition of staphylococcus aureus Sortase A protease assessed as residual enzyme activity at 20 uM by FRET assay relative to control
T1 sequence (whole entry): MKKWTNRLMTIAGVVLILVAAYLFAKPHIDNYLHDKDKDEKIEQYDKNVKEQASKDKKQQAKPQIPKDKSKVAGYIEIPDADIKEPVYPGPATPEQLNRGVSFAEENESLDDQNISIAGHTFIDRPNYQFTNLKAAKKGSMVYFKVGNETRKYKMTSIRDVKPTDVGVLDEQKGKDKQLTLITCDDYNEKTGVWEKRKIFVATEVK
In short: (§1)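 Compound at 20 µM, read every 30 s for 10 min at 25 °C. Residual activity is relative to DMSO control; mean ± SD, ≥3 independent measurements.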

[3] = Chemical stability of compound in cell culture conditions at pH 7.4 HEPES buffer measured after 20 hrs by HPLC/MS analysis; assay type: physicochemical; details: read-out: Stabilty
In short: (§2)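 Compound incubated under simulated cell-assay conditions (HEPES pH 7.4) and analysed by HPLC/MS after 15 min, 90 min and 20 h. Stability is the compound peak integral in the 210 nm UV trace as a fraction of the total integral.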

[4] = Chemical stability of compound in cell culture conditions at pH 7.4 HEPES buffer measured after 15 mins by HPLC/MS analysis; assay type: physicochemical; details: read-out: Stabilty; in short: as §2
[5] = Chemical stability of compound in tris assay buffer at pH 9 measured after 90 mins by HPLC/MS analysis; assay type: physicochemical; details: pH 9, 1.5 h
In short: (§3)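 Compound incubated in protease assay buffer (Tris pH 9.0) under simulated assay conditions and analysed by HPLC/MS after 15 min, 90 min and 20 h. Stability is the compound peak integral in the 210 nm UV trace as a proportion of the total integral.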

[6] = tested on: Severe acute respiratory syndrome coronavirus 2; assay: Inhibition of SARS-CoV-2 Main protease assessed as residual enzyme activity at 20 uM by FRET assay relative to control
In short: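 Compound at 20 μM; fluorescence read every 30 s for 10 min at 25 °C. Residual activity expressed relative to DMSO control; mean of ≥3 independent measurements.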

[7] = target: Prothrombin (Homo sapiens) (UniProt P00734); assay: Inhibition of Thrombin (unknown origin) assessed as residual enzyme activity at 20 uM by FRET assay relative to control; in short: as §1
[8] = target: Nonstructural protein 3 (Zika virus, UniProt A0A024AXB9); assay: Inhibition of ZIKV NS2B-NS3 protease expressed in Escherichia coli BL21(DE3) using Boc-Gly-Arg-Arg-AMC as substrate by FRET assay
In short: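 His-tagged ZIKV NS2B/NS3 protease in 50 mM Tris pH 9.0, 20% glycerol, 1 mM CHAPS with 100 µM Boc-Gly-Arg-Arg-AMC. Dilution series 0.01–100 µM, read every 30 s for 10 min at 25 °C. IC50 from a four-parameter fit of hydrolysis rate; mean ± SD of ≥3 independent measurements.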

[9] = Chemical stability of compound in cell culture conditions at pH 7.4 HEPES buffer measured after 90 mins by HPLC/MS analysis; assay type: physicochemical; details: read-out: Stabilty; in short: as §2
[10] = target: Genome polyprotein (dengue virus type 2, UniProt P29990); assay: Inhibition of DENV2 NS2B-NS3 protease expressed in Escherichia coli BL21(DE3) using Boc-Gly-Arg-Arg-AMC as substrate by FRET assay
In short: (§4)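 Recombinant His-tagged NS2B/NS3 protease, expressed in E. coli BL21-Gold (DE3) (1 mM IPTG, 20 °C, 16 h) and purified by Ni affinity and size exclusion. Assayed in 50 mM Tris pH 9.0, 20% glycerol, 1 mM Chaps, with 100 μM Boc-Gly-Arg-Arg-AMC. Fluorescence read every 30 s for 10 min at 25 °C; inhibitor 0.01–100 μM. IC50 from a four-parameter fit of hydrolysis rate; ≥3 independent experiments.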

[11] = Chemical stability of compound in tris assay buffer at pH 9 measured after 20 hrs by HPLC/MS analysis; assay type: physicochemical; details: pH 9, 20 h; in short: as §3
[12] = target: Chymotrypsin (Homo sapiens) (UniProt Q99895+P17538+P40313+Q6GPI1); assay: Inhibition of Chymotrypsin (unknown origin) assessed as residual enzyme activity at 20 uM by FRET assay relative to control; assay type: protein assay
In short: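 α-Chymotrypsin in 50 mM Tris pH 8.0, 100 mM NaCl with Succ-Leu-Tyr-AMC. Compound at 20 µM, read every 30 s for 10 min at 25 °C. Residual activity is relative to DMSO control; mean ± SD, ≥3 independent measurements.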

[13] = target: Trypsin (Homo sapiens) (UniProt P07477+P07478+P35030); assay: Inhibition of Trypsin (unknown origin) assessed as residual enzyme activity at 20 uM by FRET assay relative to control; assay type: protein assay
In short: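 Trypsin in 50 mM Tris pH 8.0, 100 mM NaCl, 5 mM EDTA with 40 µM Z-Phe-Arg-AMC. Compound at 20 µM, read every 30 s for 10 min at 25 °C. Residual activity is relative to DMSO control; mean ± SD, ≥3 independent measurements.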

[14] = Inhibition of Rhodesain (unknown origin) assessed as residual enzyme activity at 20 uM by FRET assay relative to control
In short: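 Compound at 20 µM, fluorescence read every 30 s for 10 min at 25 °C. Residual activity is relative to DMSO control; mean ± SD, ≥3 independent measurements.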

[15] = target: Urokinase-type plasminogen activator (Homo sapiens) (UniProt P00749); assay: Inhibition of Urokinase plasminogen activator (unknown origin) assessed as residual enzyme activity at 20 uM by FRET assay relative to control
In short: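 Urokinase plasminogen activator in 50 mM Tris pH 7.4, 50 mM NaCl, 0.5 mM EDTA with 240 µM Z-Gly-Gly-Arg-AMC. Compound at 20 µM, read every 30 s for 10 min at 25 °C. Residual activity is relative to DMSO control; mean ± SD, ≥3 independent measurements.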

[16] = Chemical stability of compound in tris assay buffer at pH 9 measured after 15 mins by HPLC/MS analysis; assay type: physicochemical; details: pH 9, 0.25 h; in short: as §3
[17] = target: Genome polyprotein (dengue virus type 2) (UniProt P29990); assay: Inhibition of DENV2 NS2B-NS3 protease expressed in Escherichia coli BL21(DE3) using Boc-Gly-Arg-Arg-AMC as substrate at 200 uM by FRET assay
In short: (§5)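 His-tagged NS2B/NS3 protease, purified by Ni affinity and size exclusion, in 50 mM Tris pH 9.0, 20% glycerol, 1 mM CHAPS with 100 µM Boc-Gly-Arg-Arg-AMC. Fluorescence is read every 30 s for 10 min at 25 °C. Percent inhibition is at a single inhibitor concentration of 20, 100 or 200 µM; ≥3 independent measurements.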

[18] = target: T2, Nonstructural protein 3 (Zika virus) (UniProt A0A024AXB9); assay: Inhibition of ZIKV NS2B-NS3 protease expressed in Escherichia coli BL21(DE3) using Boc-Gly-Arg-Arg-AMC as substrate at 200 uM by FRET assay; in short: as §5
[19] = Inhibition of DENV2 NS2B-NS3 protease T120A/N167Q mutant expressed in Escherichia coli BL21(DE3) using Boc-Gly-Arg-Arg-AMC as substrate by FRET assay; parameters: species or system dengue virus type 2; in short: as §4
[20] = tested on: Zika virus; assay: Antiviral activity against ZIKV H/PF/2013 infected in human Huh7 cells assessed as decrease in viral RNA expression at 10 uM measured up to 96 hrs by renilla luciferase assay; assay type: functional, organism-based; details: Huh-7, time hrs <=96
In short: (§6)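 Huh7 cells electroporated with in vitro transcribed ZIKV H/PF/2013 subgenomic replicon RNA (Renilla luciferase, coelenterazine substrate). Compound at 10 µM or DMSO is added 4 h post-electroporation in medium with 15 mM HEPES and replenished at 48 h. Lysates are taken at 4, 24, 48, 72 and 96 h and normalized to the 4 h input value. Duplicate reads; mean ± SD, n = 3.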

[21] = tested on: Huh-7; assay: Cytotoxicity against human Huh-7 cells assessed as cell viability after 96 hrs by CellTiter-Glo Luminescent cell viability assay; assay type: cell-based; details: huh-7, 96 h
In short: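 Huh7 cells seeded at 4×10^3 per well and treated one day later with 1.25–40 µM compound or DMSO for 96 h. ATP-based luminescent viability read-out, normalized to untreated cells.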

[22] = target: Genome polyprotein (dengue virus type 2) (UniProt P29990); assay: Inhibition of DENV2 NS2B-NS3 protease expressed in Escherichia coli BL21(DE3) using Boc-Gly-Arg-Arg-AMC as substrate at 100 uM by FRET assay; in short: as §5
[23] = target: T2, Nonstructural protein 3 (Zika virus); assay: Inhibition of ZIKV NS2B-NS3 protease expressed in Escherichia coli BL21(DE3) using Boc-Gly-Arg-Arg-AMC as substrate at 100 uM by FRET assay; in short: as §5
[24] = tested on: Zika virus; assay: Antiviral activity against ZIKV H/PF/2013 infected in human Huh7 cells assessed as decrease in viral RNA expression at 10 uM measured up to 72 hrs by renilla luciferase assay; assay type: functional, organism-based; details: Huh-7, time hrs <=72; in short: as §6

SMILES | Activity [1] | Activity [2] | remaining at 20 h [3] | remaining at 0.25 h [4] | Stabilty [5] | Activity [6] | Activity [7] | IC50 [8] | remaining at 1.5 h [9] | IC50 [10] | Stabilty [11] | Activity [12] | Activity [13] | Activity [14] | Activity [15] | Stabilty [16] | inhibition [17] | inhibition [18] | other results
COc1cc2nc(NC(=O)c3ccc(I)cc3)sc2cc1OC | Active | – | – | – | – | – | – | – | – | – | – | – | – | – | – | – | – | – | –
O=C(Nc1nc2cc(O)c(O)cc2s1)c1ccccc1 | – | 57% | 95% | 95% | 61% | 90% | 75% | 9190 nM | 95% | 27000 nM | 83% | 77% | 80% | 91% | 100% | 67% | – | – | –
O=C(Nc1ccccc1)c1cc2cc(O)ccc2o1 | – | – | – | – | – | – | – | – | – | – | – | – | – | – | – | – | inactive | inactive | –
O=C(Nc1ccccc1)c1cc2cc(O)c(O)cc2o1 | Active | 64% | 95% | 95% | 83% | 52% | 97% | 1040 nM | 95% | 690 nM | 83% | 58% | 96% | 93% | 91% | 83% | – | – | IC50 [19]: 730 nM; Activity [20]: Active; Activity [21]: Non-Toxic
O=C(Nc1ccccc1)[C@@H]1CCCN1C(=O)c1cc2cc(O)c(O)cc2o1 | – | 81% | 95% | 95% | 83% | 99% | 81% | 2430 nM | 95% | 6430 nM | 83% | 78% | 88% | 93% | 82% | 83% | – | – | –
O=C(Nc1ccccc1)c1cc2c(O)cc(O)cc2o1 | – | – | – | – | – | – | – | – | – | – | – | – | – | – | – | – | – | – | inhibition [22]: 51%; inhibition [23]: 62%
O=C(Nc1nc2cc(O)c(O)cc2s1)C(c1ccccc1)c1ccccc1 | Active | 73% | 95% | 95% | 83% | 77% | 95% | 950 nM | 95% | 11100 nM | 83% | 96% | 85% | 86% | 62% | 83% | – | – | Activity [21]: Non-Toxic
COc1cc2nc(NC(=O)C(c3ccccc3)c3ccccc3)sc2cc1OC | Active | – | – | – | – | – | – | – | – | – | – | – | – | – | – | – | – | – | Activity [24]: inactive
O=C(Nc1ccccc1)c1cc2cc([N+](=O)[O-])c(O)cc2o1 | – | – | – | – | – | – | – | – | – | – | – | – | – | – | – | – | 19% | 48% | –
Nc1cc2cc(C(=O)Nc3ccccc3)oc2cc1O | – | – | – | – | – | – | – | – | – | – | – | – | – | – | – | – | 34% | 52% | –
O=C(Nc1ccccc1)c1cc2ccc(O)cc2o1 | – | – | – | – | – | – | – | – | – | – | – | – | – | – | – | – | inactive | inactive | –
